# Data from ChEMBL document CHEMBL1150238, “Podophyllotoxin directly binds a hinge domain in E2 of HPV and inhibits an E2/E7 interaction in vitro” (Bioorg Med Chem, 2008).
# Calls of active or inactive are those of the source. The rule behind the calls is not given here.
# Legend:
# Regulatory protein E2 [1] = target: T1, Regulatory protein E2 (Human papillomavirus type 1a, UniProt P03118); test: Binding affinity to HPV1a recombinant E2 protein activator domain by surface plasmon resonance assay
# T1 sequence (P03118 whole entry): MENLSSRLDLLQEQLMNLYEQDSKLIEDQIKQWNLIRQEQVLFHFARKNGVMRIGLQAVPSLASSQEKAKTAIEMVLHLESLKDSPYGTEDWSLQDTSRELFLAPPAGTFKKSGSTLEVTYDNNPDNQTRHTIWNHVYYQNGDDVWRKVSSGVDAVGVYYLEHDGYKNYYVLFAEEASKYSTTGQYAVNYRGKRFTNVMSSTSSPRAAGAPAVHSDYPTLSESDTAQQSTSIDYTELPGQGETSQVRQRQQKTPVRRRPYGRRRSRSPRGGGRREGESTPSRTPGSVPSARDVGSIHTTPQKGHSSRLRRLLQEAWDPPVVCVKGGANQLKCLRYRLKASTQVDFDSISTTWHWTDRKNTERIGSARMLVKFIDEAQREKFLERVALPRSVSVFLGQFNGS
# In short: (§1)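 E2 proteins (full-length and HPV 1a domain constructs, FLAG-tagged) expressed in E. coli with 1 mM IPTG induction for 3 h and purified by FPLC. Proteins amine-coupled to sensor chip (EDC/NHS activation, 10 mM acetate pH 4.0–6.0, ethanolamine block). PT flowed at various concentrations in PBS pH 7.4, 0.005% Tween20, 5% glycerol, 5% DMSO, 20–30 µL/min, 25 °C. Reference flow cell subtracted, KD derived; replicates over two times.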
# Regulatory protein E2 [2] = target: T1, Regulatory protein E2; test: Binding affinity to HPV1a recombinant E2 protein by surface plasmon resonance method; in short: as §1
# [3] = target: T2, Regulatory protein E2 (Human papillomavirus type 1a) (UniProt P03118); test: Inhibition of HPV1a recombinant E2 protein-DNA interaction by electron mobility shift assay
# T2 sequence (whole entry): T1 sequence (P03118 whole entry)
# [4] = target: T2, Regulatory protein E2 (Human papillomavirus type 1a); test: Inhibition of HPV1a E2-E7 protein interaction at 500 uM assessed as rate of E2 binding to E7 protein by surface plasmon resonance method; set-up: scale not given: the % may be the effect or the level left
# In short: (§2)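 SPR competition format: E2 protein at 0.1 µM was mixed with PT in 5% DMSO and injected at 30 µL/min, 25 °C. Bound E2 amount was compared at 115 s after injection. Buffer alone and PT without E2 served as sensorgram controls.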
# Regulatory protein E2 [5] = target: T1, Regulatory protein E2; test: Binding affinity to HPV1a recombinant E2 protein DNA binding domain by surface plasmon resonance assay; in short: as §1
# [6] = target: T2, Regulatory protein E2 (Human papillomavirus type 1a); test: Inhibition of HPV1a E2-E7 protein interaction at 250 uM assessed as rate of E2 binding to E7 protein by surface plasmon resonance method; set-up: scale not given: the % may be the effect or the level left; in short: as §2
# Regulatory protein E2 [7] = target: T3, Regulatory protein E2 (human papillomavirus 11, UniProt P04015); test: Binding affinity to HPV11 recombinant E2 protein by surface plasmon resonance method; in short: as §1
# T3 sequence (P04015 whole entry): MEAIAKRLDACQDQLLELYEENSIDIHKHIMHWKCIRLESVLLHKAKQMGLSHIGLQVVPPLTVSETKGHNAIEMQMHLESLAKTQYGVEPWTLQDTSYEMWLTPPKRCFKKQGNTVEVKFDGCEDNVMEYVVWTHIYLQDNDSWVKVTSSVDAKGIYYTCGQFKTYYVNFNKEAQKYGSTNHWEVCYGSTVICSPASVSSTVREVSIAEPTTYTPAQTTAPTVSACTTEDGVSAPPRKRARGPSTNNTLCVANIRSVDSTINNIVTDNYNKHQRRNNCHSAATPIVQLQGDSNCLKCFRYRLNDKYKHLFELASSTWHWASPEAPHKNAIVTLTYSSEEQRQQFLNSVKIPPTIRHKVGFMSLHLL
# [8] = Cytotoxicity against mouse L210 cells after 48 hrs; type: functional, cell-based; details: L210, 48 h
# In short: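 Cells seeded at 1.0 × 10⁴ per 100 µL and preincubated 24 h at 37 °C, 5% CO2. They were then exposed to graded compound concentrations for 48 h. WST-8 reagent added for 4 h, and absorbance read at 450 nm.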
# Regulatory protein E2 [9] = target: T4, Regulatory protein E2 (Human papillomavirus 16, UniProt P03120); test: Binding affinity to HPV16 recombinant E2 protein by surface plasmon resonance method; in short: as §1
# T4 sequence (P03120 whole entry): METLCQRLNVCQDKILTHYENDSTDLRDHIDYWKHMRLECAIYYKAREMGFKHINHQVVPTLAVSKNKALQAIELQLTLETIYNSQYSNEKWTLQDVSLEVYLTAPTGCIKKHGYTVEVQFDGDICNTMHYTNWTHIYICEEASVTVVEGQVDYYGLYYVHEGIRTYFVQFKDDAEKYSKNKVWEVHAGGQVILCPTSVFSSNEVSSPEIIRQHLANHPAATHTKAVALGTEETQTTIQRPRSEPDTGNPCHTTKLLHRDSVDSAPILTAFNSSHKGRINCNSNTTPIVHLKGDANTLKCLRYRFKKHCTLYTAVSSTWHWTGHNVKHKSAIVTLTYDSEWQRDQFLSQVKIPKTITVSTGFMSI
# Regulatory protein E2 [10] = target: T1, Regulatory protein E2; test: Binding affinity to HPV1a recombinant E2 protein hinge domain by surface plasmon resonance assay; in short: as §1
Compound,Kd (Regulatory protein E2 [1]) [µM],Kd (Regulatory protein E2 [2]) [µM],Activity [3],Activity [4] [%],Kd (Regulatory protein E2 [5]) [µM],Activity [6] [%],Kd (Regulatory protein E2 [7]) [µM],IC50 [8] [µM],Kd (Regulatory protein E2 [9]) [µM],Kd (Regulatory protein E2 [10]) [µM]
COc1cc([C@@H]2c3cc4c(cc3[C@H](O)[C@H]3COC(=O)[C@H]23)OCO4)cc(OC)c1OC [PODOFILOX],> 400,24.1,inactive,49.1,> 400,60.6,20.1,0.007,70.5,1.05
COc1cc([C@@H]2c3cc4c(cc3[C@H](OC(=O)CCCCCNC(=O)CCCC[C@@H]3SC[C@@H]5NC(=O)N[C@@H]53)[C@H]3COC(=O)[C@H]23)OCO4)cc(OC)c1OC,–,–,–,–,–,–,–,0.4,–,–
COc1cc([C@@H]2c3cc4c(cc3[C@@H](O[C@@H]3O[C@@H]5CO[C@@H](C)O[C@H]5[C@H](O)[C@H]3O)[C@H]3COC(=O)[C@H]23)OCO4)cc(OC)c1O [ETOPOSIDE],–,210,–,–,–,82,–,–,–,–
